Screens: PubChem BioAssay, Johns Hopkins Ion Channel Center
KCNK9 inh: KCNK9 potassium channel inhibitors, primary screen, HEK293 cells, thallium flux; actives 1.2% (n = 310,000); FluxOR thallium flux fluorescence; active compounds read low; B-score at 10 µM; Potassium channel subfamily K member 9 (Homo sapiens), Q9NPC2;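 active = ratio B-score over 3 SD below the library mean, with starting fluorescence within 5 SD of its mean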;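 note: negative B-score means less thallium flux so channel inhibition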
KCNQ1 inh: inhibitors of human KCNQ1 channel, primary screen, cell-based, thallium flux, high-throughput; CHO-K1 KCNQ1, FluxOR thallium flux fluorescence; active compounds read high; B-score at 10 µM; actives 1.3% (n = 310,000);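 active = compounds whose thallium flux B-score, printed positive for inhibition, exceeds three library SD while starting fluorescence stays within three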;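 note: channel opened by potassium depolarization with thallium stimulus after 20 min compound exposure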
Kir21 inh: inhibitors of mouse Kir2.1 inward-rectifier potassium channel; Inward rectifier potassium channel 2 (Mus musculus), P35561; HEK293-Kir2.1, FluxOR thallium flux fluorescence; active compounds read low; B-score at 10 µM; actives 0.85% (n = 310,000); AID 1672, 2009;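 active = fluorescence ratio B-score at or below minus 3 SD of library scores, with starting-brightness B-score within 2 SD, cut at about -4.2 in these data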;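 note: channel flux triggered by added potassium and thallium sulfate stimulus; B-score of peak minus minimum fluorescence over baseline after thallium stimulus; more negative B-score means stronger Kir2.1 block with less thallium influx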
Target sequence (P35561 whole entry, looked up): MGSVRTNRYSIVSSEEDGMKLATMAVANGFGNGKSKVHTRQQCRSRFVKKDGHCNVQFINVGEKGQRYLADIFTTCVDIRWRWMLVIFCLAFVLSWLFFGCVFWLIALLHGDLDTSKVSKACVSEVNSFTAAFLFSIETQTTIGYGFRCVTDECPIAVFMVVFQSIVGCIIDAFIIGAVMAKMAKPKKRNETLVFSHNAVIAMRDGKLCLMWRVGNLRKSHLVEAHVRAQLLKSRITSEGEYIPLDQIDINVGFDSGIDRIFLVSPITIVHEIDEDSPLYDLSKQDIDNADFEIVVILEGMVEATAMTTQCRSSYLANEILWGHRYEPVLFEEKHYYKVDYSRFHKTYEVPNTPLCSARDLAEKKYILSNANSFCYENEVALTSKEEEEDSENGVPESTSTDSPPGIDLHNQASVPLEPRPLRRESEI
KCNQ1 pot: potentiators or activators of KCNQ1 channel, primary screen, cell-based, thallium flux, high-throughput; Potassium voltage-gated channel subfamily KQT member 1 (Homo sapiens), P51787; CHO-K1 KCNQ1, thallium flux FluxOR fluorescence; active compounds read high; B-score at 10 µM; actives 0.35% (n = 310,000); AID 2648, 2010;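 active = fluorescence ratio B-score, a plate-corrected score, at least three library SD, with initial intensity B-score within 5 SD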
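Assay system: stable KCNQ1 CHO-K1 line; medium: assay buffer, equal DMSO in all wells; timing: 90 min dye loading and 20 min compound exposure, both at room temperature; technique: kinetic FluxOR thallium fluorescence, 10-s 1-Hz baseline, 110-s post-stimulus read; read-out basis: B score of baseline-normalized fluorescence ratio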
KCNK3 inh: human KCNK3 channel inhibitors, primary screen, CHO cells, FluxOR thallium flux, B-score | Potassium channel subfamily K member 3 (Homo sapiens), O14649 | FluxOR fluorescence; active compounds read low | B-score at 10 µM | actives 0.84% (n = 340,000);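 active = B-score under library mean minus 4 SD, starting fluorescence ratio at most library mean plus 5 SD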;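 note: more negative B-score means stronger inhibition of thallium flux through KCNK3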
hERG rescue: hERG rescue from dofetilide block, primary screen, cell-based, CHO-hERG, FluxOR thallium flux, dofetilide IC70; AID 1511, 2009; activation (rescue from dofetilide block), less the hit threshold, % at 10 µM; actives 0.51% (n = 310,000); Voltage-gated inwardly rectifying potassium channel KCNH2 (Homo sapiens), Q12809; dofetilide IC70 present;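 active = activation above the mean of controls blocked by dofetilide plus 5 SD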;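 note: thallium influx through hERG after potassium depolarization seen as dye fluorescence rise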
* hit, by the source's call; i = inactive; . = no result shown. This is a sample that favours compounds with a hit; in the whole collection about 3.7% have one here.

SMILES	KCNK9 inh	KCNQ1 inh	Kir21 inh	KCNQ1 pot	KCNK3 inh	hERG rescue
Cc1cccc(C(=O)NNC(=S)NC(=O)c2ccccc2)c1	i	i	1.3	23*	i	-1
Cc1ccc(C(OCC(O)CNC(C)c2ccccc2)c2ccccc2)cc1 (configuration not stated)	i	i	-6*	i	i	-18
COc1ccc(F)c(CN(C)CC2CCCN(CCc3ccc(F)cc3)C2)c1 (configuration not stated)	i	i	-9.8*	i	i	-6
S=c1[nH]nc(CSc2nc3ccccc3s2)n1C1CCCCC1	-7.5*	i	-2.6	22*	i	4
CC1(C)SC(=S)N(/N=C/c2ccccc2)C1N(O)C(=O)Nc1ccc([N+](=O)[O-])cc1 (configuration not stated)	i	i	-0.45	i	i	5.8*
COCC(C)NC(C(=O)Nc1ccc(Cl)c([N+](=O)[O-])c1)c1ccccc1 (configuration not stated)	i	i	-3.7	i	i	-10
Cc1ccc(S(=O)(=O)/N=C2/NC(=O)/C(=C/c3cc([N+](=O)[O-])ccc3O)S2)cc1	i	i	-1.7	i	i	-10
O=C(Nc1ccccc1F)C1CCN(S(=O)(=O)c2cccnc2)CC1	i	i	-1.1	i	i	-6
O=C(CC(CC(=O)c1ccccc1)c1ccncc1)c1ccccc1	.	.	.	.	i	.
CCN(CC)CCN1c2ccccc2Sc2ccc3ccccc3c21	i	i	-3.2	i	i	-11
c1ccc(C2c3[nH]c4ccccc4c3CCN2Cc2cccn2-c2ccccn2)nc1 (configuration not stated)	i	i	-0.53	i	i	-19
CCC(CC)=N/N=C/c1c(O)n(CC)c2cc(C3=NNC(=O)CC3)ccc12	i	i	-0.23	i	i	-5
Cc1ccc(-n2c(=S)[nH]c3sc4c(c3c2=O)CCC4)cc1	i	i	-0.14	8*	i	-2
O=C(NCc1ccccc1)c1sc(=S)n2c1[nH]c(=O)c1ccccc12	i	7*	-1.9	i	i	-16
O=C(C1=C(O)C(=O)N(c2ncccn2)C1c1cccc(Cl)c1)c1ccco1 (configuration not stated)	i	i	1.1	i	i	-11
O=C(Nc1cccc(NC(=O)c2ccccc2[N+](=O)[O-])n1)c1ccccc1[N+](=O)[O-]	i	i	-2	i	-9.5*	-12
Clc1ccc(OCCOCCN2CCc3ccccc3C2)c(Cl)c1	i	i	-15*	i	i	-18
O=C1c2ccccc2C(=O)N1OCCCN1C(=O)c2ccccc2S1(=O)=O	.	.	.	.	i	.
O=C(c1ccco1)N1CCN(S(=O)(=O)c2ccc(C3CCCCC3)cc2)CC1	i	i	0.22	i	i	8.2*
COc1ccc(C(=O)NCCOc2ccccc2)cc1S(=O)(=O)N1CCOCC1	.	.	.	.	i	.
COc1ccccc1/C=C/C=N/Nc1cccc(C(=O)O)c1	i	i	-0.01	i	i	-10
CON(C)C(=O)/C=C/c1ccc([B-](F)(F)F)cc1	.	.	.	.	i	.
COc1ccc(OC)c(-c2csc(NC(=O)CSc3ccc([N+](=O)[O-])cc3)n2)c1	i	7*	0.57	i	i	-15
CC(=O)Nc1ccc(S(=O)(=O)N2CCN(C(=O)c3ncoc3-c3ccccc3)CC2)cc1	i	i	0.2	i	i	-7
O=C(N/N=C/c1ccccn1)c1cc(Br)ccc1O	i	i	-0.35	10*	i	0
O=C(N[C@@H](Cc1ccccc1)C(=O)OCc1ccccc1)c1nc[nH]c1C(=O)N1CCc2ccccc2C1	i	6*	1.4	i	i	-8
Cc1nc2ccccc2c(=O)n1/N=C/c1ccco1	i	i	-0.05	i	i	-1
